The values that follow come from ChEMBL document CHEMBL1177671, “Synthesis and cytotoxic activity of a new potential DNA bisintercalator: 1,4-Bis{3-[N-(4-chlorobenzo[g]phthalazin-1-yl)aminopropyl]}piperazine” (Bioorg Med Chem, 2010).

For one test, the system named is HT-29. The test can be described thus: Cytotoxicity against human HT-29 cells after 72 hrs by XTT assay. Type of test: functional, cell-based. As to conditions: HT-29, 72 h. The gist of the method: (§1)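 Cells grown in DMEM with 10% heat-inactivated FBS, 2 mM L-glutamine, penicillin/streptomycin at 37 °C, 5% CO2, and tested Mycoplasma-negative. 1.5 × 10³ cells per well were exposed to compound over 10^-4 to 10^-9 M for 72 h at 37 °C, then read by XTT proliferation assay. Done in triplicate; IC50 is the concentration giving 50% proliferation inhibition versus untreated controls.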

In a further test the test system is SF-268. Nature of the test: Cytotoxicity against human SF268 cells after 72 hrs by XTT assay. Type of test: functional, cell-based. As to conditions: SF-268, 72 h. Put shortly: as §1
In general terms: Tetrazolium dyes change colour on reduction, which living cells bring about.

For a further test, the system named is NCI-H460. Nature of the test: Cytotoxicity against human NCI-H460 cells after 72 hrs by XTT assay. Type of test: functional, cell-based. As to conditions: NCI-H460, 72 h. The gist of the method:
as §1

The test system of another test is MCF7. Nature of the test: Cytotoxicity against human MCF7 cells after 72 hrs by XTT assay. The class given is functional, cell-based. As to conditions: MCF7, 72 h. The gist of the method:
as §1

Another test concerns Calf thymus DNA. The test can be described thus: Binding affinity to calf thymus DNA assessed as change in melting temperature. The class given is nucleic-acid assay. As to conditions: Bos taurus. The gist of the method: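 ct-DNA sonicated, filtered (0.45 µm) and held in sodium cacodylate buffer, I = 0.05 mol dm^-3, pH 7.0, at 7.5 × 10^-6 M base pairs. Melting was followed by absorbance at 260 nm versus temperature with increasing ligand, ligand absorbance subtracted and normalised. Tm is the transition midpoint (first-derivative maximum or tangent method). ΔTm = Tm(complex) − Tm(free DNA), averaged over ≥3 runs, error 0.5 °C.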

SMILES strings stand for the structures.

One may read the IC50 as the concentration that inhibits the measured activity by half. On to `COc1cccc2c1C(=O)c1c(O)c3c(c(O)c1C2=O)C[C@@](O)(C(=O)CO)C[C@@H]3O[C@H]1C[C@H](N)[C@H](O)[C@H](C)O1` [DOXORUBICIN], for which the IC50 in the test with HT-29 is 0.28 µM; in the test with SF-268, 0.22 µM; in the test on NCI-H460 it was 0.264 µM; in the test with MCF7, 0.324 µM. The Tm in the test with Calf thymus DNA is 20.6 °C.

Take `CCCCNc1nnc(NCCCC)c2cc3ccccc3cc12`: the IC50 came to 2.35 µM with HT-29, 2.63 µM in the test on SF-268, 2.03 µM in the test with NCI-H460 and 2.47 µM in the test on MCF7.

`CCCCCNc1nnc(NCCCCC)c2cc3ccccc3cc12`: the IC50 is 2.7 µM in the test with HT-29, 2.7 µM in the test with SF-268, 2.37 µM in the test with NCI-H460 and 2.57 µM with MCF7.

Turning to `c1ccc(CCNc2nnc(NCCc3ccccc3)c3cc4ccccc4cc23)cc1`, the IC50 in the test with HT-29 came to 2.95 µM; in the test on SF-268, 2.63 µM; in the test on NCI-H460 it was 1.83 µM; in the test on MCF7, 2.57 µM.

For `CCCCNc1nnc(Cl)c2cc3ccccc3cc12`, the IC50 in the test with HT-29 was > 100 µM; in the test with SF-268, 88 µM; in the test on NCI-H460 it was 85.5 µM; with MCF7 it was > 100 µM.

For the compound `NCCCN1CCN(CCCNc2nnc(Cl)c3cc4ccccc4cc23)CC1`, the IC50 came out at 10.5 µM in the test on HT-29, 12.6 µM in the test on SF-268, 8.8 µM in the test with NCI-H460 and 9.2 µM with MCF7.

Consider `Clc1nnc(NCCCN2CCN(CCCNc3nnc(Cl)c4cc5ccccc5cc34)CC2)c2cc3ccccc3cc12`, for which the IC50 stood at 0.497 µM in the test on HT-29, 0.665 µM with SF-268, 0.742 µM in the test on NCI-H460 and 0.863 µM in the test with MCF7.
